≈ marks a conversion by molar mass, not a printed value.
Legend:
P388 [1] = test: Concentration required for 50% inhibition of incorporation of labeled thymidine by p388 cells for synthesis of DNA (in vitro); type: functional; conditions: Mus musculus, read-out: ED50 (the source's name)
P388 [2] = test: Percent of increased life span of P388 cells implanted CDF1 male mice; type: functional, Mus musculus
Outline: (§1)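 CDF1 male mice, groups of seven, given 10^6 P388 cells ip on day 0; drug ip in 5% DMSO–saline on days 1, 5 and 9; controls received vehicle; range of doses tested, optimal nontoxic dose listed; median survival time; %ILS = (treated − control)/control × 100; average of two or more experiments.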

P388 [3] = test: Concentration required for 50% inhibition of incorporation of labeled uridine by P388 cells for the synthesis of RNA (in vitro); type: functional; conditions: Mus musculus, read-out: ED50 (the source's name)
P388 [4] = test: Median survival time of the P388 cells implanted CDF1 male mice in vivo; type: functional, Mus musculus; outline: as §1
CCRF-CEM = test: In vitro antitumor activity against human lymphoblastic leukemia cells.; type: functional; conditions: read-out: ID50 (the source's name)
Outline: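 Human lymphoblastic leukemia CCRF-CEM cells grown in suspension culture; growth inhibition in vitro; ID50 (ng/mL) reported as the 50% inhibitory dose.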

P388 [5] = test: Optimal dose for antitumor activity was measured in P388 cells of CDF1 male mice in vivo; type: functional, Mus musculus; outline: as §1
Calf thymus DNA [6] = test: Apparent number of binding sites per base pairs in DNA; type: nucleic-acid assay; conditions: Bos taurus
Outline: (§2)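 Calf thymus DNA; spectral titration; binding isotherms in 0.01 M phosphate buffer, pH 7.0, 20 °C; Kapp (per base pair) and Bapp (drug binding sites per base pair) taken from Scatchard plot.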

Calf thymus DNA [7] = test: Apparent binding constant calf thymus DNA-drug complex; type: nucleic-acid assay; conditions: Bos taurus; outline: as §2

SMILES | EC50 (P388 [1]) | ILS (P388 [2]) | EC50 (P388 [3]) | MST (P388 [4]) | IC50 (CCRF-CEM) | Optimal dose (P388 [5]) | Bapp (Calf thymus DNA [6]) | K app (Calf thymus DNA [7])
CCCOc1cc(C(=O)N[C@@H]2C(=O)N[C@H](C(C)C)C(=O)N3CCC[C@H]3C(=O)N(C)CC(=O)N(C)[C@@H](C(C)C)C(=O)O[C@@H]2C)c2nc3c(C(=O)N[C@@H]4C(=O)N[C@H](C(C)C)C(=O)N5CCC[C@H]5C(=O)N(C)CC(=O)N(C)[C@@H](C(C)C)C(=O)O[C@@H]4C)c(N)c(=O)c(C)c-3oc2c1C | 1980 nM | 52% | 230 nM | 16 days | 0.31 µg/mL (≈ 0.236 µM) | 750 µg/kg | – | –
Cc1c2oc3c(C)ccc(C(=O)N[C@@H]4C(=O)N[C@H](C(C)C)C(=O)N5CCC[C@H]5C(=O)N(C)CC(=O)N(C)[C@@H](C(C)C)C(=O)O[C@@H]4C)c3nc-2c(C(=O)N[C@@H]2C(=O)N[C@H](C(C)C)C(=O)N3CCC[C@H]3C(=O)N(C)CC(=O)N(C)[C@@H](C(C)C)C(=O)O[C@@H]2C)c(NCCCCCCCCCCN)c1=O | 2700 nM | 64% | 700 nM | 18 days | 0.28 µg/mL (≈ 0.198 µM) | 1800 µg/kg | – | –
CCOc1cc(C(=O)N[C@@H]2C(=O)N[C@H](C(C)C)C(=O)N3CCC[C@@H]3C(=O)N(C)CC(=O)N(C)[C@@H](C(C)C)C(=O)O[C@@H]2C)c2nc3c(C(=O)N[C@H]4C(=O)N[C@@H](C(C)C)C(=O)N5CCC[C@H]5C(=O)N(C)CC(=O)N(C)[C@H](C(C)C)C(=O)O[C@H]4C)c(N)c(=O)c(C)c-3oc2c1C | – | – | – | – | – | – | 0.097 | 6.9e+06 M⁻¹
CCCNc1c(C(=O)N[C@@H]2C(=O)N[C@H](C(C)C)C(=O)N3CCC[C@H]3C(=O)N(C)CC(=O)N(C)[C@@H](C(C)C)C(=O)O[C@@H]2C)c2nc3c(C(=O)N[C@@H]4C(=O)N[C@H](C(C)C)C(=O)N5CCC[C@H]5C(=O)N(C)CC(=O)N(C)[C@@H](C(C)C)C(=O)O[C@@H]4C)ccc(C)c3oc-2c(C)c1=O | > 5500 nM | 55% | 1820 nM | 17 days | 0.45 µg/mL (≈ 0.347 µM) | 1200 µg/kg | – | –
CCCCOc1cc(C(=O)N[C@@H]2C(=O)N[C@H](C(C)C)C(=O)N3CCC[C@@H]3C(=O)N(C)CC(=O)N(C)[C@@H](C(C)C)C(=O)O[C@@H]2C)c2nc3c(C(=O)N[C@H]4C(=O)N[C@@H](C(C)C)C(=O)N5CCC[C@H]5C(=O)N(C)CC(=O)N(C)[C@H](C(C)C)C(=O)O[C@H]4C)c(N)c(=O)c(C)c-3oc2c1C | – | – | – | – | – | – | – | 1.1e+06 M⁻¹
CCOc1cc(C(=O)N[C@@H]2C(=O)N[C@H](C(C)C)C(=O)N3CCC[C@H]3C(=O)N(C)CC(=O)N(C)[C@@H](C(C)C)C(=O)O[C@@H]2C)c2nc3c(C(=O)N[C@@H]4C(=O)N[C@H](C(C)C)C(=O)N5CCC[C@H]5C(=O)N(C)CC(=O)N(C)[C@@H](C(C)C)C(=O)O[C@@H]4C)c(N)c(=O)c(C)c-3oc2c1C | 1630 nM | 91% | 151 nM | 20 days | 0.17 µg/mL (≈ 0.131 µM) | 450 µg/kg | – | –
CCCOc1cc(C(=O)N[C@@H]2C(=O)N[C@H](C(C)C)C(=O)N3CCC[C@@H]3C(=O)N(C)CC(=O)N(C)[C@@H](C(C)C)C(=O)O[C@@H]2C)c2nc3c(C(=O)N[C@H]4C(=O)N[C@@H](C(C)C)C(=O)N5CCC[C@H]5C(=O)N(C)CC(=O)N(C)[C@H](C(C)C)C(=O)O[C@H]4C)c(N)c(=O)c(C)c-3oc2c1C | – | – | – | – | – | – | 0.078 | 2.1e+06 M⁻¹
COc1cc(C(=O)N[C@@H]2C(=O)N[C@H](C(C)C)C(=O)N3CCC[C@H]3C(=O)N(C)CC(=O)N(C)[C@@H](C(C)C)C(=O)O[C@@H]2C)c2nc3c(C(=O)N[C@@H]4C(=O)N[C@H](C(C)C)C(=O)N5CCC[C@H]5C(=O)N(C)CC(=O)N(C)[C@@H](C(C)C)C(=O)O[C@@H]4C)c(N)c(=O)c(C)c-3oc2c1C | 628 nM | 81% | 69 nM | 19 days | 0.16 µg/mL (≈ 0.124 µM) | 600 µg/kg | – | –
Cc1c2oc3c(C)c(O)c(N)c(C(=O)N[C@H]4C(=O)N[C@@H](C(C)C)C(=O)N5CCC[C@H]5C(=O)N(C)CC(=O)N(C)[C@H](C(C)C)C(=O)O[C@H]4C)c3nc-2c(C(=O)N[C@@H]2C(=O)N[C@H](C(C)C)C(=O)N3CCC[C@@H]3C(=O)N(C)CC(=O)N(C)[C@@H](C(C)C)C(=O)O[C@@H]2C)c/c1=N/Cc1ccc[nH]1 | – | – | – | – | – | – | 0.055 | 9.2e+07 M⁻¹
Cc1c2oc3c(C)c(OC(=O)C45CC6CC(CC(C6)C4)C5)cc(C(=O)N[C@@H]4C(=O)N[C@H](C(C)C)C(=O)N5CCC[C@H]5C(=O)N(C)CC(=O)N(C)[C@@H](C(C)C)C(=O)O[C@@H]4C)c3nc-2c(C(=O)N[C@@H]2C(=O)N[C@H](C(C)C)C(=O)N3CCC[C@H]3C(=O)N(C)CC(=O)N(C)[C@@H](C(C)C)C(=O)O[C@@H]2C)c(N)c1=O | 730 nM | 167% | 176 nM | 28 days | 0.2 µg/mL (≈ 0.14 µM) | 500 µg/kg | – | –
COc1cc(C(=O)N[C@@H]2C(=O)N[C@H](C(C)C)C(=O)N3CCC[C@@H]3C(=O)N(C)CC(=O)N(C)[C@@H](C(C)C)C(=O)O[C@@H]2C)c2nc3c(C(=O)N[C@H]4C(=O)N[C@@H](C(C)C)C(=O)N5CCC[C@H]5C(=O)N(C)CC(=O)N(C)[C@H](C(C)C)C(=O)O[C@H]4C)c(N)c(=O)c(C)c-3oc2c1C | – | – | – | – | – | – | 0.11 | 7.7e+06 M⁻¹
Cc1c2oc3c(C)c(O)c(N)c(C(=O)N[C@H]4C(=O)N[C@@H](C(C)C)C(=O)N5CCC[C@H]5C(=O)N(C)CC(=O)N(C)[C@H](C(C)C)C(=O)O[C@H]4C)c3nc-2c(C(=O)N[C@@H]2C(=O)N[C@H](C(C)C)C(=O)N3CCC[C@@H]3C(=O)N(C)CC(=O)N(C)[C@@H](C(C)C)C(=O)O[C@@H]2C)c/c1=N/Cc1ccc(Cl)c(Cl)c1 | – | – | – | – | – | – | 0.058 | 2.6e+07 M⁻¹
Cc1c2oc3c(C)c(O)c(N)c(C(=O)N[C@@H]4C(=O)N[C@H](C(C)C)C(=O)N5CCC[C@H]5C(=O)N(C)CC(=O)N(C)[C@@H](C(C)C)C(=O)O[C@@H]4C)c3nc-2c(C(=O)N[C@@H]2C(=O)N[C@H](C(C)C)C(=O)N3CCC[C@H]3C(=O)N(C)CC(=O)N(C)[C@@H](C(C)C)C(=O)O[C@@H]2C)cc1=O | 5080 nM | 129% | 3220 nM | 24 days | 0.95 µg/mL (≈ 0.747 µM) | 1200 µg/kg | – | –
Cc1c2oc3c(C)ccc(C(=O)N[C@@H]4C(=O)N[C@H](C(C)C)C(=O)N5CCC[C@H]5C(=O)N(C)CC(=O)N(C)[C@@H](C(C)C)C(=O)O[C@@H]4C)c3nc-2c(C(=O)N[C@@H]2C(=O)N[C@H](C(C)C)C(=O)N3CCC[C@H]3C(=O)N(C)CC(=O)N(C)[C@@H](C(C)C)C(=O)O[C@@H]2C)c(NCCCN)c1=O | 430 nM | 172% | 118 nM | 30 days | 0.3 µg/mL (≈ 0.229 µM) | 1200 µg/kg | – | –
Cc1c2oc3c(C)c(O)c(N)c(C(=O)N[C@@H]4C(=O)N[C@H](C(C)C)C(=O)N5CCC[C@H]5C(=O)N(C)CC(=O)N(C)[C@@H](C(C)C)C(=O)O[C@H]4C)c3nc-2c(C(=O)N[C@@H]2C(=O)N[C@H](C(C)C)C(=O)N3CCC[C@H]3C(=O)N(C)CC(=O)N(C)[C@@H](C(C)C)C(=O)O[C@H]2C)cc1=N | – | – | – | – | – | – | 0.121 | 2.3e+07 M⁻¹
Cc1c2oc3c(C)c(O)c(N)c(C(=O)N[C@H]4C(=O)N[C@@H](C(C)C)C(=O)N5CCC[C@H]5C(=O)N(C)CC(=O)N(C)[C@H](C(C)C)C(=O)O[C@H]4C)c3nc-2c(C(=O)N[C@@H]2C(=O)N[C@H](C(C)C)C(=O)N3CCC[C@@H]3C(=O)N(C)CC(=O)N(C)[C@@H](C(C)C)C(=O)O[C@@H]2C)c/c1=N/Cc1ccccc1 | – | – | – | – | – | – | 0.049 | 5.8e+06 M⁻¹
Cc1c2oc3c(C)c(O)c(N)c(C(=O)N[C@H]4C(=O)N[C@@H](C(C)C)C(=O)N5CCC[C@H]5C(=O)N(C)CC(=O)N(C)[C@H](C(C)C)C(=O)O[C@H]4C)c3nc-2c(C(=O)N[C@@H]2C(=O)N[C@H](C(C)C)C(=O)N3CCC[C@@H]3C(=O)N(C)CC(=O)N(C)[C@@H](C(C)C)C(=O)O[C@@H]2C)c/c1=N/Cc1ccco1 | – | – | – | – | – | – | 0.055 | 3.8e+06 M⁻¹
Cc1c2oc3c(C)c(O)c(N)c(C(=O)N[C@H]4C(=O)N[C@@H](C(C)C)C(=O)N5CCC[C@H]5C(=O)N(C)CC(=O)N(C)[C@H](C(C)C)C(=O)O[C@H]4C)c3nc-2c(C(=O)N[C@@H]2C(=O)N[C@H](C(C)C)C(=O)N3CCC[C@@H]3C(=O)N(C)CC(=O)N(C)[C@@H](C(C)C)C(=O)O[C@@H]2C)cc1=O | – | – | – | – | – | – | 0.1 | 3.2e+07 M⁻¹
Cc1c2oc3c(C)c(O)c(N)c(C(=O)N[C@H]4C(=O)N[C@@H](C(C)C)C(=O)N5CCC[C@H]5C(=O)N(C)CC(=O)N(C)[C@H](C(C)C)C(=O)O[C@H]4C)c3nc-2c(C(=O)N[C@@H]2C(=O)N[C@H](C(C)C)C(=O)N3CCC[C@@H]3C(=O)N(C)CC(=O)N(C)[C@@H](C(C)C)C(=O)O[C@@H]2C)c/c1=N/Cc1cccc(Oc2ccccc2)c1 | – | – | – | – | – | – | 0.055 | 8.8e+06 M⁻¹
